Here are results for 1 molecule from ChEMBL document CHEMBL3877244, “Synthesis and biological evaluation of new aryl-alkyl(alkenyl)-4-benzylpiperidines, novel Sigma Receptor (SR) modulators, as potential anticancer-agents” (Eur J Med Chem, 2016).

Active and inactive are the calls of the source. No cut-off for these calls is given here.

One may read the IC50 as the midpoint of a concentration-inhibition curve. By Ki is commonly meant the dissociation constant of the complex between target and ligand, obtained from inhibition or displacement. Higher therefore signals lower affinity.

For assay [1], the system named is Paca3. The experiment in a line: Induction of apoptosis in human Paca3 cells assessed as cleaved form of caspase 3 at 10 uM after 24 hrs in absence of 10% fetal calf serum by Western blot analysis. In kind it is functional, cell-based. In outline: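 PaCa3 cells starved 24 h without FCS, then exposed to 10 μM. Cleaved caspase 3 detected by western blot. Membranes blocked with 5% milk in T-TBS, primary antibody overnight at 4 °C, then secondary antibody, chemiluminescent detection.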
In general terms: In western blotting, separated proteins are transferred to a membrane and probed.

The subject of another assay is U-87MG ATCC. The experiment in a line: Cytotoxicity against human U87 cells assessed as reduction in cell viability after 48 hrs in presence of 10% fetal calf serum by MTS assay. Format: functional, cell-based. In outline:
(§1)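 Cells in exponential growth, 3×10^3 per well, in medium with 10% FCS. Capan-2, PaCa3, MDA-MB 231, SUM 159 and PC3 were grown in DMEM/Ham's F12 with glutamine 2 mM and insulin 10 µg/ml. U87 was grown in EMEM and LNCaP in RPMI, each with glutamine. Compound 0.1–100 µM, continuous exposure (24 h; 48 h for the 48 h lines). MTS, OD 490 nm. IC50 read graphically. Three independent experiments in octuplicate.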
In general terms: Formazan colour is commonly taken as a measure of viable cells.

A short description of assay [2]: Cytotoxicity against human MDA-MB-231 cells assessed as reduction in cell viability after 24 hrs in presence of 10% fetal calf serum by MTS assay. In kind it is functional, cell-based. The settings on record: MDA-MB-231, 24 h. The gist of the method: as §1
Assay [3] is described as follows: Induction of apoptosis in human Paca3 cells assessed as late apoptotic cells in absence of 10% fetal calf serum at 10 uM after 24 hrs by annexin V-FITC/propidium iodide staining-based flow cytometry (reference value: 4.6 +/- 0.5%). In kind it is functional. (In general: In flow cytometry, cells or beads pass a laser one at a time.)
The next assay deals with Capan-2. The experiment in a line: Cytotoxicity against human Capan2 cells assessed as reduction in cell viability after 48 hrs in presence of 10% fetal calf serum by MTS assay. In kind it is functional, cell-based. In outline:
as §1

In assay [4] the test system is Paca3. The experiment in a line: Induction of apoptosis in human Paca3 cells assessed as cleaved form of caspase 3 at 25 uM after 24 hrs in presence of 10% fetal calf serum by Western blot analysis. Format: functional, cell-based. In outline: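 PaCa3 cells in 10% serum medium, exposed 24 h to 25 μM. Cleaved caspase 3 detected by western blot. Membranes blocked with T-TBS (0.1% Tween) and 5% non-fat milk, primary antibody overnight at 4 °C, then secondary antibody, chemiluminescent detection. Two independent experiments.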

For the next assay, the system named is LNCaP. The experiment in a line: Cytotoxicity against human LNCAP cells assessed as reduction in cell viability after 48 hrs in presence of 10% fetal calf serum by MTS assay. Format: functional, cell-based. The gist of the method:
as §1

The nature of assay [5]: Cytotoxicity against human PC3 cells assessed as reduction in cell viability after 24 hrs in presence of 10% fetal calf serum by MTS assay. Format: functional, cell-based. The settings on record: PC-3, 24 h. In outline:
as §1

A short description of assay [6]: Cytotoxicity against human LNCAP cells assessed as reduction in cell viability after 24 hrs in absence of 10% fetal calf serum by MTS assay. In kind it is functional, cell-based. The gist of the method:
(§2)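 Cells starved 24 h in low-glucose medium without FCS, then treated 24 h with compound in serum-free conditions. MTS read-out, OD 490 nm, expressed as percent of untreated control. IC50 read graphically from the dose-response plot. Three independent experiments in octuplicate.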

Assay [7] in a line: Induction of apoptosis in human Paca3 cells assessed as necrotic cells in absence of 10% fetal calf serum at 10 uM after 24 hrs by annexin V-FITC/propidium iodide staining-based flow cytometry (reference value: 0.8 +/- 0.6%). In kind it is functional.
The nature of assay [8]: Induction of apoptosis in human Paca3 cells assessed as viable cells in absence of 10% fetal calf serum at 10 uM after 24 hrs by annexin V-FITC/propidium iodide staining-based flow cytometry (reference value: 91.1 +/- 0.7%). Format: functional.
Assay [9] can be described thus: Induction of apoptosis in human Paca3 cells assessed as viable cells in presence of 10% fetal calf serum at 25 uM after 24 hrs by annexin V-FITC/propidium iodide staining-based flow cytometry (reference value: 89.9 +/- 0.1%). Format: functional.
The target in assay [10] is Sigma non-opioid intracellular receptor 1 (Rattus norvegicus) (UniProt Q9R0C9). Description: Antagonist activity at sigma 1 receptor in rat PC12 cells assessed as inhibition of PRE-084-mediated NGF-induced neurite outgrowth at 0.25 to 2.5 uM after 96 hrs. Format: cell-based. The settings on record: PC-12. In outline: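 PC12 cells in differentiation medium with NGF 2.5 ng/ml. The S1R agonist PRE-084 (5, 10, 25 μM; 10 mM stock in apyrogenic water) was given alone or with compound at 0.25 or 2.5 μM. NGF-induced neurite outgrowth was scored. Data are mean±sem of at least 5 experiments, each in triplicate.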
Sigma non-opioid intracellular receptor 1 (Rattus norvegicus), sequence (Q9R0C9 whole entry): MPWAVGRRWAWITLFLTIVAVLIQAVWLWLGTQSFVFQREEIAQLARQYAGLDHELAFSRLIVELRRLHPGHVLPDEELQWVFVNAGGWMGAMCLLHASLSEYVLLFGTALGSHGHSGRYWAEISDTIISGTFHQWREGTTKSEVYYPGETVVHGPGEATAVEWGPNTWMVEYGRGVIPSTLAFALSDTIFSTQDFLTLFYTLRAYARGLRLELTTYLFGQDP

The subject of another assay is MDA-MB-231. The experiment in a line: Cytotoxicity against human MDA-MB-231 cells assessed as reduction in cell viability after 48 hrs in presence of 10% fetal calf serum by MTS assay. Format: functional, cell-based. The gist of the method:
as §1

Assay [11] in a line: Induction of apoptosis in human Paca3 cells assessed as necrotic cells in presence of 10% fetal calf serum at 25 uM after 24 hrs by annexin V-FITC/propidium iodide staining-based flow cytometry (reference value: 0.6 +/- 0.4%). Format: functional.
Assay [12] in a line: Cytotoxicity against human U87 cells assessed as reduction in cell viability after 24 hrs in presence of 10% fetal calf serum by MTS assay. Format: functional, cell-based, U-87MG ATCC. The settings on record: U-87 MG. The gist of the method: as §1
Assay [13] can be described thus: Cytotoxicity against human Capan2 cells assessed as reduction in cell viability after 24 hrs in absence of 10% fetal calf serum by MTS assay. In kind it is functional, cell-based. The settings on record: Capan-2, 24 h. The gist of the method:
as §2

The nature of assay [14]: Cytotoxicity against human Paca3 cells assessed as reduction in cell viability after 48 hrs in presence of 10% fetal calf serum by MTS assay. In kind it is functional, cell-based. The settings on record: Paca3, 48 h. In outline: as §1
In assay [15] the test system is Paca3. Description: Induction of apoptosis in human Paca3 cells at 25 uM after 24 hrs in presence of 10% fetal calf serum by TUNEL assay. Format: functional, cell-based. In outline: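 PaCa3 cells in serum medium, exposed 24 h (10, 25, 50 μM tested). Cells fixed in 1% formaldehyde, held in 70% ethanol, permeabilized with 0.1% Triton X-100. TdT/FITC-dUTP labelling 90 min at 37 °C, then propidium iodide 2.5 μg/ml with RNase. Percent apoptotic cells by flow cytometry.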

Assay [16] concerns the target Sigma non-opioid intracellular receptor 1 (Rattus norvegicus) (UniProt Q9R0C9). The experiment in a line: Antagonist activity at sigma 1 receptor in rat PC12 cells assessed as inhibition of NGF-induced neurite outgrowth at 2.5 to 10 uM after 96 hrs. Format: cell-based. The settings on record: PC-12. The gist of the method:
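PC12 cells grown in RPMI 1640 with 10% heat-inactivated horse serum and 5% FBS. Differentiation ran in medium with 0.5% serum plus NGF 2.5 ng/ml, with compound at 0–10 μM for 96 h. Neurite outgrowth was scored. Data are mean±sem of at least 5 experiments, each in triplicate.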

In another assay the test system is SUM-159-PT. Description: Cytotoxicity against human SUM159 cells assessed as reduction in cell viability after 48 hrs in presence of 10% fetal calf serum by MTS assay. In kind it is functional, cell-based. The gist of the method:
as §1

The nature of assay [17]: Cytotoxicity against human Paca3 cells assessed as decrease in cell viability under starvation condition after 24 hrs by MTS assay. The settings on record: Paca3, 24 h. In kind it is functional, cell-based. In outline:
as §2

Assay [18] in a line: Cytotoxicity against human Capan2 cells assessed as reduction in cell viability after 24 hrs in presence of 10% fetal calf serum by MTS assay. Format: functional, cell-based. The settings on record: Capan-2, 24 h. The gist of the method:
as §1

A short description of assay [19]: Displacement of [3H]-DTG from sigma 2 receptor in rat liver after 120 mins by scintillation counting analysis. In outline:
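Rat liver homogenate (150 µg) incubated 120 min at room temperature with 3 nM [³H]-DTG in 50 mM Tris-HCl pH 8.0. (+)-Pentazocine 100 nM masked S1R; haloperidol 10 µM defined nonspecific binding. Ki by Cheng–Prusoff from IC50.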

As for `C/C(=C\CN1CCC(Cc2ccccc2)CC1)c1ccc2ccccc2c1`, the result in the assay on Paca3 [1], in the assay on U-87MG ATCC, with Capan-2, in the assay with Paca3 [4], with LNCaP and in the assay on MDA-MB-231 was Active. Moreover, the result in the assay on Paca3 [15] and with SUM-159-PT was Active. For the same molecule, the IC50 came to 64.9 µM in assay [2]; 50.6 µM in assay [5]; 9.58 µM in assay [6]; 60.6 µM in [12]; 9.61 µM in assay [13]; 28.7 µM in [14]. Moreover, the values for the IC50 in [17] and in assay [18] were 7 µM and 52.6 µM, respectively. Besides, the Activity in assay [3] is 17.2%; in [7], 0.3%; in [8], 71.6%; in assay [9] it was 22.4%; in [11], 0.4%. In addition, the inhibition entry in assay [10] and in [16] was “Active” each time. In assay [19], this molecule yielded a Ki of 0.022 µM.
